Measured values from PMC3915044 (Integrative biology : quantitative biosciences from nano to …, 2013).
“Also recorded” adds a separate entry of the source.

What was measured:
[1] = tested on: CL1-0 cells; assay: Flow cytometry of fluorescence intensity; format: cell-based, human
In short: (§1)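 CL1-0 and MRC-5 cells were loaded with 1 µM carbazole dication for 5 h and exposed to 0, 0.5 or 1 mM lysosomotropic agent. Mean fluorescence was taken at 564–606 nm with 488 nm excitation and expressed as a ratio across treatments; three independent experiments.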

[2] = tested on: CL1-0 cells; assay: Subcellular localization by epi-fluorescence/confocal microscopy; format: cell-based, human; details: for subcellular localization (nucleus versus mitochondria): CL1-0 human lung cancer cells, fluorescence microscopy
[3] = tested on: primary human normal foreskin fibroblast cell line (BJ); assay: Cytoplasmic microinjection; format: cell-based; details: BJ cells, 5 min after injection
In short: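 BJ primary foreskin fibroblasts were grown on glass coverslips in EMEM with 10% FBS. At 37°C, the cytoplasm was co-microinjected with 170 µM test compound and 2.5 mg ml−1 Texas Red 70-kDa dextran, which cannot cross nuclear pores. After 5 min incubation, cells were moved to fresh CO2-independent medium and imaged live.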

[4] = tested on: MRC-5 cells; assay: Flow cytometry of fluorescence intensity; format: cell-based, human; details: MRC-5, LeuLeuOMe treatment
In short: as §1

[5] = tested on: MCF-7/ADR cells; assay: Flow cytometry of relative fluorescence changes; format: cell-based, human; details: for relative fluorescence change upon verapamil: 50 µM verapamil (P-glycoprotein inhibition); for relative fluorescence change upon LeuLeuOMe: 0.5 mM LeuLeuOMe
[6] = tested on: MCF-7/ADR cells; assay: Subcellular localization by fluorescence microscopy; format: cell-based, human
[7] = tested on: MCF-7 cells; assay: as above; format: cell-based, human; details: drug-sensitive MCF-7, 5 µM BMVC
[8] = tested on: normal and cancer cells; assay: Low temperature; format: cell-based; details: incubation at 4°C, energy-dependent mechanisms inhibited
In short: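 Cells were precooled at 4°C for 1 h to block energy-dependent uptake, then incubated with 1 µM test compound for 1 h. Cells were co-stained for 10 min with 1 ng ml−1 Hoechst 33342 (membrane-permeant) or Hoechst 33258 (impermeant) as controls. Imaging was by epi-fluorescence microscopy.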

[9] = tested on: MRC-5 cells; assay: Subcellular localization by epi-fluorescence/confocal microscopy; format: cell-based, human
[10] = Lipophilicity, n-octanol/water partition; format: physicochemical
In short: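 Shake-flask method: n-octanol and water were premixed and left overnight. Test compound was added to the aqueous phase at 500 µM and mixed with an equal volume of n-octanol. Absorbance was measured in each phase, and log P was calculated as log[Ao/Aw].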

[11] = tested on: CL1-0 cells; assay: Lysosomal membrane permeabilization; format: cell-based, human
[12] = tested on: MRC-5 cells; assay: Lysosomal membrane permeabilization; format: cell-based, human
[13] = tested on: normal cells; assay: Effect of lysosomal pH-raising agents on nuclear fluorescence of BMVC; format: cell-based; details: agents raise internal pH of lysosomes
[14] = tested on: MCF-7/ADR cells; assay: Cytotoxicity of doxorubicin; format: cell-based; details: Homo sapiens, NCI/ADR-RES, read-out: cytotoxicity IC50

SMILES: C[n+]1ccc(C=Cc2ccc3[nH]c4ccc(C=Cc5cc[n+](C)cc5)cc4c3c2)cc1.[I-].[I-] [BMVC, 3,6-bis(1-methyl-4-vinylpyridinium) carbazole diiodide]
- time-dependent fluorescent intensity ([1]; 1 µM BMVC, flow cytometry, CL1-0 compared with MRC-5): significantly higher in CL1-0 than in MRC-5 cells
- BMVC fluorescence change after LeuLeuOMe ([1]; CL1-0, LeuLeuOMe treatment): small increase in BMVC fluorescence
- lysosomal retention / co-localization with LysoTracker ([2]; CL1-0 cancer cells, confocal microscopy): partially colocalized with MitoTracker red, but not LysoTracker red
- subcellular localization (nucleus versus mitochondria) [2]: strong fluorescent signal was observed in the nuclei; also recorded: localize to the nuclei to a greater extent than the mitochondria
- fluorescent signal in cancer cell nuclei upon DNase treatment ([2]; fixed CL1-0 cells, DNase): dramatically reduced
- fluorescent signal in cancer cell nuclei upon RNase treatment ([2]; fixed CL1-0 cells, RNase): moderately reduced
- localization after microinjection into the cytoplasm [3]: rapidly accumulated in the nuclei
- BMVC fluorescence intensity change after LeuLeuOMe [4]: increase in the fluorescence intensity
- relative fluorescence change upon verapamil [5]: without affecting BMVC fluorescence
- relative fluorescence change upon LeuLeuOMe [5]: more than tenfold
- nuclear fluorescence upon LeuLeuOMe treatment ([6]; MCF-7/ADR, LeuLeuOMe, confocal microscopy): increased nuclear BMVC fluorescence
- subcellular localization / lysosomal retention ([6]; drug-resistant MCF-7/ADR): localized to the lysosomes; also recorded: retained in the lysosomes
- subcellular localization [7]: released from the lysosomes and entered the nucleus
- fluorescence detected in cells at 4°C (uptake) [8]: not detected
- BMVC fluorescence localization after LeuLeuOMe ([9]; MRC-5, 5 µM BMVC 24 h then LeuLeuOMe 0.5 mM 1 h): can be detected in the nucleus
- nuclear fluorescence in fixed and permeabilized cells ([9]; MRC-5 fixed and permeabilized (4% formaldehyde, 0.1% Triton X-100)): strong BMVC fluorescence similar to that in CL1-0 cells
- lysosomal retention / co-localization with LysoTracker ([9]; MRC-5 normal lung cells, confocal microscopy): colocalized with LysoTracker red but not MitoTracker red
- nuclear fluorescence ([9]; MRC-5 normal lung cells, fluorescence microscopy): no fluorescence was observed in the nuclei

SMILES: C[n+]1ccc(/C=C/c2ccc3c(c2)c2cc(/C=C/c4cc[n+](C)cc4)ccc2n3CCOCCOCCOCC[N+]2(C)CCCCC2)cc1.[I-].[I-].[I-] [BMVC-8C3O]
- subcellular localization (nucleus versus mitochondria) [2]: localized to both the nucleus and the mitochondria
- lipophilicity (log P), in words [10]: lower lipophilicity

SMILES: CN1CCN(c2ccc3[nH]c(-c4ccc5[nH]c(-c6ccc(O)cc6)nc5c4)nc3c2)CC1 [Hoechst 33258]
- fluorescence detected in cells at 4°C (uptake) [8]: not detected

SMILES: CCOc1ccc(-c2nc3ccc(-c4nc5ccc(N6CCN(C)CC6)cc5[nH]4)cc3[nH]2)cc1 [Hoechst 33342]
- fluorescence detected in cells at 4°C (uptake) [8]: readily detected in the cells

SMILES: COC(=O)[C@H](CC(C)C)NC(=O)[C@@H](N)CC(C)C [LeuLeuOMe, L-leucyl-L-leucine methyl ester]
- lysosomal membrane permeabilization [11]: increases lysosomal membrane permeabilization
- lysosomal membrane permeabilization [12]: increases lysosomal membrane permeabilization

SMILES: Cl.N [NH4Cl, ammonium chloride]
- effect on nuclear fluorescence of BMVC [13]: increased nuclear fluorescence of BMVC

SMILES: CCN(CC)CCCC(C)Nc1ccnc2cc(Cl)ccc12 (centres unmarked) [chloroquine]
- effect on nuclear fluorescence of BMVC [13]: increased nuclear fluorescence of BMVC

SMILES: COc1cccc2c1C(=O)c1c(O)c3c(c(O)c1C2=O)C[C@@](O)(C(=O)CO)C[C@@H]3O[C@H]1C[C@H](N)[C@H](O)[C@H](C)O1 [doxorubicin, reference compound]
- relative fluorescence change upon verapamil [5]: increased twofold
- relative fluorescence change upon LeuLeuOMe [5]: no difference in doxorubicin fluorescence
- IC50 [14]: ≥ 20 µM
